97 compounds from PubChem BioAssay AID1496 (Sanford-Burnham Center for Chemical Genomics, 2009) can be followed below.

The campaign covered roughly 220,000 compounds. About 990 (0.45%) were called active. What follows is part of a selection rich in actives, with near analogues and random picks from the rest. A number with no mark means an inactive call.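 The calls were made as follows: active = inhibition over about 50% at 20 µM in the single-dose screen (limit read from the data); inactive = the rest.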

Chain of Runt-related transcription factor 1 (Homo sapiens) + Core-binding factor subunit beta (Homo sapiens) (Q01196 whole entry, looked up, the tested form may be a part): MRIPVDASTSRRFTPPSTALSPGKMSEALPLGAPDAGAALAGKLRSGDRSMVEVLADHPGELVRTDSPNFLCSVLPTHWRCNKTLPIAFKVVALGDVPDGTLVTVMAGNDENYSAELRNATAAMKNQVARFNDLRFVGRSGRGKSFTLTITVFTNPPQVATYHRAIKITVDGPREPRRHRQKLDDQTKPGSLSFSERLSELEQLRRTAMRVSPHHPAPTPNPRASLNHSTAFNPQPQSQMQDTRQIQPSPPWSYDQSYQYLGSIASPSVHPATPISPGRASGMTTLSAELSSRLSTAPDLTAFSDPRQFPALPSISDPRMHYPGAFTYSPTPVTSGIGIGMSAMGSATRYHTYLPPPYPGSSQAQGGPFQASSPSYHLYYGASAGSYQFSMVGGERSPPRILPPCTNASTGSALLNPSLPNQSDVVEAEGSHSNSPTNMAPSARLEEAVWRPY
Chain of Runt-related transcription factor 1 (Homo sapiens) + Core-binding factor subunit beta (Homo sapiens) (Q13951 whole entry, looked up, the tested form may be a part): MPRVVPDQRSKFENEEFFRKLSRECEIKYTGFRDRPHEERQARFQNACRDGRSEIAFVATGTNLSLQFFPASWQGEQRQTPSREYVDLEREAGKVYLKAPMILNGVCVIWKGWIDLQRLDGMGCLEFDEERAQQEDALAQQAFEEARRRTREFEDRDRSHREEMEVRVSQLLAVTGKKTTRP

This experiment has as its target Runt-related transcription factor 1 (Homo sapiens) + Core-binding factor subunit beta (Homo sapiens) (UniProt Q01196+Q13951). The experiment can be described thus: inhibitors of RUNX1 Runt–CBFb binding, primary screen, biochemical, FRET, Cerulean-Runt, Venus-CBFb, uHTS (AID 1496).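 Also: 0% = DMSO wells and 100% = excess unlabeled CBFb competitor control.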 As to conditions: Cerulean-Runt/Venus-CBFb FRET ratio 530/480, 1 h; at 20 µM; hits give high values. In a few lines:
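Measured by: fluorescence energy transfer, 422 nm excitation, 530/480 nm emission; Assay system: Cerulean-Runt domain; Medium: Tris pH 7.5 buffer with BSA; Measure: loss of energy transfer signal; Controls: 5 µM unlabeled CBFb as full-inhibition high control; Incubation: protein complex preformed 1 h, compound exposure 1 h, room temperature, dark.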
In general, inhibition refers to the relative decrease from the control value, in per cent. Turning to `O=C(CCN1c2ccccc2Sc2ccccc21)Nc1ccccc1`, the inhibition was 0.8%.
In the case of `CNC(=O)c1cc2c(ccc3ccccc32)oc1=N` it was 108% (active).
As for `CS(=O)(=O)N(CC(O)Cn1c2ccccc2c2ccccc21)c1cccc2ccccc12` (configuration not stated), the inhibition was -3.3%.
To `CCc1cccc2c(C=C(C#N)C#N)cn(CC(=O)N3CCCCC3)c12` belongs 91.4% (active); to `Cc1ccc(S(=O)(=O)c2c(N)n(C)c3nc4ccccc4nc23)cc1`, 7.1%.
In the case of `CC(C)(C)OC(=O)c1c(N)n(CCCN2CCCC2=O)c2nc3ccccc3nc12` it was 68.7% (active); in that of `N/C(=N\OC(=O)Nc1ccccc1)c1ccno1`, 0.1%; in that of `COc1ccc(CCNC(=O)CCn2c(=O)c3ccccc3n(CC(=O)NCC3CCCO3)c2=O)cc1OC` (configuration not stated), -1.8%.
Turning to `NCCCCCC(=O)N/N=C/c1ccc2nccnc2c1`, the inhibition is 0.4%.
In the case of `COc1ccc2c(CN3CCN(S(=O)(=O)c4cccs4)CC3)cc(=O)oc2c1` it was -1.9%.
In the case of `CCCCN(CCCC)CC(O)Cn1c2ccccc2c(=O)c2ccccc21` (configuration not stated) it was 80.3% (active); in that of `CC(=O)Oc1ccc2c(C)c(CC(C)O)c(=O)oc2c1` (configuration not stated), 52.3% (active); in that of `CC(=O)Oc1ccc(NC(=O)CCC2CCCCC2)c(C(=O)O)c1`, -13.2%.
In the case of `COc1cccc(CC(=O)Nc2ccc(-c3csc(C)n3)cc2)c1` it was -1.8%.
As to `Cc1ccc(C(=O)OC(C)CN2CCOCC2)cc1` (configuration not stated), the inhibition was 1.3%.
To `COC(=O)c1ccc(C(=O)OC)c(NC(=S)N2CCCCC2)c1` belongs 54% (active); to `COc1ccc(Cl)cc1C(=O)NNC(=O)c1nc2nc(C)cc(C)n2n1`, -0.8%; to `Cc1ccc(-n2cc3ccc([N+](=O)[O-])cc3n2)cc1`, -12.8%.
To `COc1ccc2oc(=O)c(C(=O)O)cc2c1` belongs 3.3%; to `Cc1ccnc(N2C(=O)c3ccccc3C2Nc2ccc3c(c2)OCCO3)c1` (configuration not stated), 1.5%.
To `COC(=O)C1=CN(C)C=C(C(=O)OC)C1c1ccc(Cl)cc1Cl` belongs 110% (active).
Turning to `CSc1nc(-c2ccco2)nn1C(=O)c1ccccc1Cl`, the inhibition is -3.7%.
In the case of `COc1ccc(CNC(=O)C(Cc2ccccc2)n2cccc2)cc1` (configuration not stated), the inhibition is 1.1%.
For the compound `O=C(Cn1c(-c2ccccn2)nc2ccccc21)NCCN1CCOCC1`, the inhibition is 0.6%.
In the case of `CCCN(CCC)S(=O)(=O)c1ccc(C(=O)N2CC3CCC(CC3)C2)cc1`, the inhibition is -0.8%.
As to `OCCN1CCN(C(=S)c2ccc(-c3ccccc3)cc2)CC1`, the inhibition is 53.6% (active).
To `CC[C@@H](C)[C@@H](C(=O)N1CCN(C(=O)OC(C)(C)C)CC1)n1cc(CCC(=O)O)nn1` belongs 2.1%.
In the case of `COCc1cc(=O)oc2cc(NS(=O)(=O)c3ccc(C)cc3)ccc12`, the inhibition was 58.8% (active).
For the compound `COc1ccc(CNC(=O)c2cc3c(=O)n4ccccc4nc3n(CC3CCCO3)c2=N)cc1` (configuration not stated), the inhibition is 85.6% (active).
Consider `O=C(NCc1ccco1)C1CCCN(S(=O)(=O)c2cnc[nH]2)C1` (configuration not stated), for which the inhibition is 1.5%.
On to `Cc1cccc(N2C(=O)c3cccnc3C2=O)c1`, for which the inhibition is -2.4%.
In the case of `CC(C)C[C@H](CO)Nc1nc(N(C)c2cccc(Cl)c2)c2ncn(C(C)C)c2n1` it was -4.6%; in that of `CCCC(=O)Nc1nnc(-c2ccccc2)o1`, 0.1%.
Turning to `O=C(O)c1ccccc1OCc1ccccc1Cl`, the inhibition was 2.6%.
In the case of `COc1ccc2oc(=O)c(C(=O)N3CCCC3)cc2c1`, the inhibition was 2%.
To `Cc1ccc(C(=O)Nc2cccc3ncccc23)cc1[N+](=O)[O-]` belongs -0.8%; to `O=C(NC(c1ccccc1)c1ccccc1)N1CCN(CCO)CC1`, -1.2%.
To `CC(C)(C)c1ccc(C(=O)NCCn2c(N)c(C#N)c3nc4ccccc4nc32)cc1` belongs 72.8% (active).
Turning to `O=S(=O)(NC(=S)Nc1ccccc1)c1ccc(F)cc1`, the inhibition is 26.8%.
As to `NC(=O)C1(C(N)=O)OC1c1ccc(Cl)cc1Cl` (configuration not stated), the inhibition was 0.4%.
In the case of `Brc1ccc(CSc2ccc(-c3ccco3)nn2)cc1` it was 53.3% (active).
Take `CCOC(=O)c1cc2c(=O)n3ccccc3nc2n(CC(C)C)c1=NC(=O)c1c(-c2c(F)cccc2Cl)noc1C`: the inhibition is 64.1% (active).
In the case of `CCn1cnc2scc(-c3ccc(C)c(C)c3)c2c1=O` it was 0.4%; in that of `Cc1nc(C(=O)Nc2ccc(Cl)cc2)sc1C1(C)CC(c2ccccc2)=NO1` (configuration not stated), 1.9%.
In the case of `CSC1=NC2(C)CCCCC2C12C=CC(=O)C=C2` (configuration not stated), the inhibition was 2.8%.
In the case of `CCOC(=O)Cc1csc(SCc2cc(=O)oc3cc(O)ccc23)n1` it was 77.8% (active).
With `CC(C)Cn1c(CCC(=O)O)ccc1-c1cccs1`, the inhibition is 65.6% (active).
In the case of `S=C(c1ccc(-c2ccccc2)o1)N1CCCCC1` it was 21%; in that of `C/C(=N/OC(=O)c1c(-c2c(F)cccc2Cl)noc1C)c1cnccn1`, -0.3%.
On to `COC(=O)c1ccc(C(=O)OC)c(NC(=S)N2CCN(c3cc(Cl)ccc3C)CC2)c1`, for which the inhibition was 9.1%.
As to `CCn1c(NC(=O)c2ccccc2)c(-c2cccs2)c(=O)c2ccccc21`, the inhibition is -4.7%.
As to `CC(C)c1c(O)nc(SCCOc2ccc(Cl)cc2)[nH]c1=O`, the inhibition was 0.6%.
As for `Cc1cc2nc3c(=O)n(Cc4ccccc4)c(=O)[nH]c3nc2cc1N`, the inhibition is -281%.
As to `NC(=O)COc1ccc2c3c(c(=O)oc2c1)CCCCC3`, the inhibition is 1.7%.
For the compound `Fc1ccc(COc2ccc(-c3nnco3)cc2)cc1`, the inhibition is -1.3%.
As to `O=C(O)CCc1cccnc1`, the inhibition was -0.7%.
To `Cc1cc(C)n(CC(C)NCc2c(C(=O)N3CCOCC3)nc3c(C)cccn23)n1` (configuration not stated) belongs 0.6%; to `COc1ccc(/C=N/NS(=O)(=O)c2ccc(NC(C)=O)cc2)cc1`, 0.8%.
To `COc1ccc(C2/C=C\CN(CC(C)C)CC(=O)N2Cc2ccc(F)cc2)cc1` (configuration not stated) belongs 0%; to `Cc1ccc(-c2cn3cc(C)ccc3n2)cc1`, -4.5%; to `Cc1ccc(-n2c(=O)c(C#N)cc3c(=O)n4ccccc4nc32)cc1C`, 19.9%.
To `CCOc1ccccc1C1C(C(=O)OC)=CN(C)C=C1C(=O)OC` belongs 9.9%.
With `CCCc1cc(=O)oc2c(C)c(O)c(CN3CCCCC3)cc12`, the inhibition is 84.1% (active).
`CCOc1cccc(/C=N/NC(=S)NCCN2CCOCC2)c1O`: the inhibition is -15.6%.
Consider `COC(=O)c1cc(NC(=O)c2ccco2)ccc1N1CCOCC1`, for which the inhibition is 0.9%.
As for `O=C(Nc1ccc(Cl)cc1)Nc1ccc(C(=O)N2CCOCC2)cc1`, the inhibition is -0.4%.
For `CCCn1c(=NC(C)=O)c(C(=O)OCC)cc2c(=O)n3ccccc3nc21`, the inhibition is 101% (active).
As to `Cc1ccc2nc(NCCCNC(=O)c3cnccn3)c(C#N)cc2c1`, the inhibition was 21.2%.
In the case of `CCCC(=O)N1c2ccccc2NC2=C(C(=O)CCC2)C1c1ccc(F)cc1` (configuration not stated) it was -0.4%; in that of `COC(=O)Cc1c(C)c2ccc(OCC(=O)NCc3ccc4c(c3)OCO4)cc2oc1=O`, -2.3%; in that of `O=C(NCc1ccco1)c1cccn2c(=O)c3c4c(sc3nc12)CCCC4`, 12.3%.
To `COc1cccc(Nc2nc(N)c([N+](=O)[O-])c(NCc3ccco3)n2)c1` belongs 0.2%; to `O=C(NCc1ccco1)C1CCCN(S(=O)(=O)c2ccccc2)C1` (configuration not stated), -0.1%.
Consider `Cn1nc(C(F)(F)F)c(-c2ccc(F)cc2)c1NC(=O)CSCC(=O)O`, for which the inhibition was 3.4%.
Turning to `COc1ccc(-c2cn3ccc(C)cc3n2)cc1`, the inhibition is 0.2%.
In the case of `CCOC(=O)c1c(NC(=S)Nc2ccccc2)sc2c1CCN(C)C2` it was 66.5% (active).
Regarding `CCOC(=O)C1CCN(C(=O)Cn2cc(C#N)c3ccccc32)CC1`, the inhibition is 0.6%.
To `O=C(CSc1ccc(-c2ccco2)nn1)NCc1ccc2c(c1)OCO2` belongs 16.4%; to `CCN(CC)CCn1c(N)c(S(=O)(=O)c2ccccc2)c2nc3ccccc3nc21`, 5.9%; to `O=C(NC1CCCCC1)C1c2ccccc2C(=O)N1Cc1ccco1` (configuration not stated), 1.8%.
In the case of `COC(=O)c1ccc(C(=O)OC)c(NC(=S)N2CCN(c3ccc(F)cc3)CC2)c1` it was 8.1%; in that of `CC(=O)Nc1nc2c(s1)C(=O)NCC(C)(C)C2`, 1%.
Turning to `N#CC1=C(N)Oc2cc(O)ccc2C1C1CCCCC1` (configuration not stated), the inhibition is 50.9% (active).
In the case of `O=S(=O)(Nc1ccc(OC(F)(F)F)cc1)c1cccc2nonc12` it was -2.4%.
To `Cc1ccc(-n2c(N)c(C(=O)N3CCOCC3)sc2=S)c(C)c1` belongs 40.6%; to `COc1ccc(Nc2cc(=O)n(-c3ccccc3)c3c2c(=O)n(C)c(=O)n3C)cc1`, -0.7%; to `Nc1c(Cl)cc(S(N)(=O)=O)cc1S(N)(=O)=O`, 0%.
As to `CCN(CC)CCCN=C(N)N`, the inhibition was 2.2%.
To `COc1cc(COCC(O)CN2CCN(Cc3ccc4c(c3)OCO4)CC2)cc(OC)c1OC` (configuration not stated) belongs -1%; to `Cc1noc(C)c1COC(=O)COc1ccc(-c2ccccc2)cc1`, -2.6%.
To `Cc1ccc(-c2cn3cc([N+](=O)[O-])ccc3n2)cc1` belongs 67.1% (active); to `Cc1c(Cc2ccccc2)c(=O)oc2cc(OCC(N)=O)ccc12`, -0.8%; to `Cc1ccc(S(=O)(=O)N(C)C)cc1NC(=O)COC(=O)C1COc2ccccc2O1` (configuration not stated), -0.2%.
For `CCc1c(C)nc2c(-c3ccccc3)c(C)nn2c1Nc1ccc(NC(C)=O)cc1`, the inhibition was -2.4%.
With `COc1cccc2sc(Nc3nc(C)c(C(C)=O)s3)nc12`, the inhibition is 66.3% (active).
With `CCCNC(=O)c1c(N)n(-c2ccc(S(N)(=O)=O)cc2)c2nc3ccccc3nc12`, the inhibition is 33%.
Regarding `Cn1c(C(=O)O)ccc1S(=O)(=O)N(Cc1ccccc1)Cc1ccccc1`, the inhibition was 0.9%.
